Test results taken from paper PMC8453750 (Clinical Pharmacology in Drug Development, 2021).

Assays:
CYP2B6 = conditions: recombinant human CYPs; cited from earlier work
CYP1A2 = conditions: recombinant human CYPs; cited from earlier work
[1] = Part 1 safety: treatment-emergent adverse events, labs, vital signs, ECG; format: in vivo, human
In short: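 Part 1 had 12 healthy adults. They received a single fasted oral 20 mg dose of the test compound, then itraconazole oral solution 200 mg once daily for 14 days, with the test compound coadministered. TEAEs were recorded through 30 days after the last test-compound dose, coded with MedDRA v22.0 and graded by NCI CTCAE v5. Vital signs, hematology/chemistry/urinalysis and 12-lead ECG were also assessed. All were summarised descriptively.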

CYP2C8 = conditions: recombinant human CYPs; cited from earlier work
[2] = preclinical data; ref data on file; Millennium Pharmaceuticals, Inc.; cited from earlier work
[3] = Part 2: mobocertinib-rifampin DDI study, plasma PK; format: in vivo, human
[4] = cited from earlier work
CYP2C19 = conditions: recombinant human CYPs; cited from earlier work
CYP2D6 = conditions: recombinant human CYPs; cited from earlier work
CYP3A4/5 = conditions: recombinant human CYPs; cited from earlier work
[5] = cited from earlier work; remark: listed apart in the source
[6] = Part 1: mobocertinib-itraconazole DDI study, plasma PK; format: in vivo, human; conditions: for AUC(0-inf) / Cmax / half-life: human, plasma, oral; for AUC(0-inf): AUC0-∞; for half-life: t½; for AUC0-∞, Geometric LS Mean Ratio (90%CI) (Test/Reference) / Cmax, Geometric LS Mean Ratio (90%CI) (Test/Reference): mobocertinib 20 mg + itraconazole vs mobocertinib alone
In short: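 Nonsmoking adults aged 18–55 (n = 12) took a single oral capsule dose of 20 mg fasted, with a meal at least 4 h postdose. This was repeated with itraconazole solution 200 mg once daily on an empty stomach over 14 days, after a 4-day lead-in. Plasma was sampled predose to 168 h, adding 192 and 240 h with itraconazole. Parent and two metabolites were measured by LC-MS/MS (LLOQ 0.100 ng/mL). Analysis was noncompartmental, with ln-transformed geometric LSM ratios and 90% CI.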

CYP2C9 = conditions: recombinant human CYPs; cited from earlier work
[7] = Part 2 safety: treatment-emergent adverse events, labs, vital signs, ECG; format: in vivo, human
In short: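 Part 2 had 12 healthy adults. They received a single fasted oral 160 mg dose of the test compound, then rifampin 600 mg once daily, with a 7-day lead-in before coadministration and 6 days of continued dosing afterwards. TEAEs were recorded through 30 days after the last test-compound dose, coded with MedDRA v22.0 and graded by NCI CTCAE v5. Vital signs, hematology/chemistry/urinalysis and 12-lead ECG were also assessed. All were summarised descriptively.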

[8] = Mobocertinib 20 mg + Itraconazole, part 1
[9] = Mobocertinib 20 mg Alone, part 1
[10] = mobocertinib 160 mg + rifampin vs mobocertinib alone
[11] = rifampin plus mobocertinib 160 mg
[12] = 20 mg, Arithmetic Means (SD), mobocertinib 20 mg alone (reference), footnote a: mean (%CV)
[13] = 20 mg, Geometric Means (%CV), mobocertinib 20 mg alone (reference)
[14] = Arithmetic Means (SD), mobocertinib 20 mg + itraconazole 200 mg once daily (test), footnote a: mean (%CV)
[15] = Geometric Means (%CV), mobocertinib 20 mg + itraconazole 200 mg once daily (test)
[16] = itraconazole and mobocertinib 20 mg vs mobocertinib alone
[17] = itraconazole plus mobocertinib 20 mg vs mobocertinib alone
[18] = Mobocertinib 160 mg + Rifampin, part 2
[19] = Mobocertinib 160 mg Alone, part 2

## C=CC(=O)Nc1cc(Nc2ncc(C(=O)OC(C)C)c(-c3cn(C)c4ccccc34)n2)c(OC)cc1N(C)CCN(C)C [Mobocertinib]
CYP2B6
  Percent contribution of enzyme to metabolism: < 2%
CYP1A2
  Percent contribution of enzyme to metabolism: < 2%
[1]; [8]
  TEAE: Back pain: 1 (8) n (%)
  TEAE: Chest discomfort: 0 n (%)
  TEAE: Diarrhea: 2 (17) n (%)
  TEAE: Dry skin: 0 n (%)
  TEAE: Dry throat: 0 n (%)
  TEAE: Headache: 1 (8) n (%)
  TEAE: Nausea: 0 n (%)
  TEAE: Oropharyngeal pain: 0 n (%)
  TEAE: Pruritus: 0 n (%)
  TEAE: Pruritus generalized: 0 n (%)
  TEAE: Rash: 0 n (%)
  Volunteers with TEAEs: 4 (33) n (%)
  Volunteers without TEAEs: 8 (67) n (%)
[1]; [9]
  TEAE: Back pain: 0 n (%)
  TEAE: Chest discomfort: 0 n (%)
  TEAE: Diarrhea: 0 n (%)
  TEAE: Dry skin: 1 (8) n (%)
  TEAE: Dry throat: 0 n (%)
  TEAE: Headache: 0 n (%)
  TEAE: Nausea: 0 n (%)
  TEAE: Oropharyngeal pain: 0 n (%)
  TEAE: Pruritus: 0 n (%)
  TEAE: Pruritus generalized: 0 n (%)
  TEAE: Rash: 0 n (%)
  Volunteers with TEAEs: 1 (8) n (%)
  Volunteers without TEAEs: 11 (92) n (%)
[1]; Part 1 Overall
  TEAE: Back pain: 1 (8) n (%)
  TEAE: Chest discomfort: 0 n (%)
  TEAE: Diarrhea: 2 (17) n (%)
  TEAE: Dry skin: 1 (8) n (%)
  TEAE: Dry throat: 0 n (%)
  TEAE: Headache: 1 (8) n (%)
  TEAE: Nausea: 0 n (%)
  TEAE: Oropharyngeal pain: 0 n (%)
  TEAE: Pruritus: 0 n (%)
  TEAE: Pruritus generalized: 0 n (%)
  TEAE: Rash: 0 n (%)
  Volunteers with TEAEs: 5 (42) n (%)
  Volunteers without TEAEs: 7 (58) n (%)
[1]; part 1
  Changes in laboratory parameters, vital signs, or ECGs: no apparent or consistent treatment‐related changes
  Deaths, serious TEAEs, discontinuations: No deaths, serious TEAEs, or discontinuations
[1]; single oral dose 20 mg with itraconazole, healthy volunteers
  Tolerability: generally well tolerated
CYP2C8
  Percent contribution of enzyme to metabolism: < 2%
[2]
  Mutagenicity / genotoxicity: neither mutagenic nor genotoxic
[3]; [10]
  AUC0-∞, Geometric LS Mean Ratio (90%CI) (Test/Reference): 0.04 (0.03‐0.05)
  Cmax, Geometric LS Mean Ratio (90%CI) (Test/Reference): 0.05 (0.04‐0.07)
[3]; mobocertinib 160 mg + rifampin vs mobocertinib alone, listed as mobocertinib
  AUC0-∞, Geometric LS Mean Ratio (90%CI) (Test/Reference): 0.04
[3]; [11]
  Plasma AUC0-∞ as % of value following mobocertinib alone: ~4%
  Plasma Cmax as % of value following mobocertinib alone: approximately 5%
[3]; rifampin plus mobocertinib 160 mg vs mobocertinib alone
  Reduction in geometric mean t½: 29%
[4]
  Effect of a low-fat meal on absorption: no apparent effect
[4]; renal elimination
  Excreted unchanged in urine: < 1.2%
[4]; single oral doses, healthy volunteers
  Mean half-life: 20 h
CYP2C19
  Percent contribution of enzyme to metabolism: < 2%
CYP2D6
  Percent contribution of enzyme to metabolism: < 2%
CYP3A4/5
  Percent contribution of enzyme to metabolism: > 90%
[5]; 20 to 120 mg once daily, patients with NSCLC
  Accumulation of systemic exposure after repeat dosing: moderate accumulation
[5]; dose escalation, patients with NSCLC
  Recommended phase 2 dose: 160 mg once daily
[5]; dose range 5 to 180 mg once daily
  Dose proportionality of Cmax and AUC0-24: increased in a dose‐proportional manner
[5]; once-daily administration, patients with NSCLC
  Median tmax: 4 hours postdose
[6]; [12]
  AUC(0-inf): 113 ng·h/mL
  Cmax: 5.78 ng/mL
  half-life: 21.5 h
[6]; [13]
  AUC(0-inf): 106 ng·h/mL
  Cmax: 5.52 ng/mL
  half-life: 21.2 h
[6]; [14]
  AUC(0-inf): 907 ng·h/mL
  Cmax: 21.5 ng/mL
  half-life: 54.7 h
[6]; [15]
  AUC(0-inf): 892 ng·h/mL
  Cmax: 21.1 ng/mL
  half-life: 53.9 h
[6]; [16]
  Increase in plasma AUC0-∞: 743%
  Increase in plasma Cmax: ≈ 283%
[6]; [17]
  Increase in geometric mean t½: 154%
  Median tmax reached later: 2 h
[6]
  AUC0-∞, Geometric LS Mean Ratio (90%CI) (Test/Reference): 8.43 (7.02‐10.12)
  Cmax, Geometric LS Mean Ratio (90%CI) (Test/Reference): 3.83 (3.25‐4.50)
[6]; listed as mobocertinib
  AUC0-∞, Geometric LS Mean Ratio (90%CI) (Test/Reference): 8.43
  Cmax, Geometric LS Mean Ratio (90%CI) (Test/Reference): 3.83
CYP2C9
  Percent contribution of enzyme to metabolism: < 2%
[7]; [18]
  TEAE: Back pain: 1 (8) n (%)
  TEAE: Chest discomfort: 2 (17) n (%)
  TEAE: Diarrhea: 3 (25) n (%)
  TEAE: Dry skin: 0 n (%)
  TEAE: Dry throat: 0 n (%)
  TEAE: Headache: 2 (17) n (%)
  TEAE: Nausea: 2 (17) n (%)
  TEAE: Oropharyngeal pain: 2 (17) n (%)
  TEAE: Pruritus: 2 (17) n (%)
  TEAE: Pruritus generalized: 0 n (%)
  TEAE: Rash: 2 (17) n (%)
  Volunteers with TEAEs: 10 (83) n (%)
  Volunteers without TEAEs: 2 (17) n (%)
[7]; [19]
  TEAE: Back pain: 1 (8) n (%)
  TEAE: Chest discomfort: 0 n (%)
  TEAE: Diarrhea: 2 (17) n (%)
  TEAE: Dry skin: 3 (25) n (%)
  TEAE: Dry throat: 2 (17) n (%)
  TEAE: Headache: 1 (8) n (%)
  TEAE: Nausea: 1 (8) n (%)
  TEAE: Oropharyngeal pain: 0 n (%)
  TEAE: Pruritus: 0 n (%)
  TEAE: Pruritus generalized: 2 (17) n (%)
  TEAE: Rash: 0 n (%)
  Volunteers with TEAEs: 9 (75) n (%)
  Volunteers without TEAEs: 3 (25) n (%)
[7]; Part 2 Overall
  TEAE: Back pain: 2 (17) n (%)
  TEAE: Chest discomfort: 2 (17) n (%)
  TEAE: Diarrhea: 4 (33) n (%)
  TEAE: Dry skin: 3 (25) n (%)
  TEAE: Dry throat: 2 (17) n (%)
  TEAE: Headache: 3 (25) n (%)
  TEAE: Nausea: 3 (25) n (%)
  TEAE: Oropharyngeal pain: 2 (17) n (%)
  TEAE: Pruritus: 2 (17) n (%)
  TEAE: Pruritus generalized: 2 (17) n (%)
  TEAE: Rash: 2 (17) n (%)
  Volunteers with TEAEs: 11 (92) n (%)
  Volunteers without TEAEs: 1 (8) n (%)
[7]; part 2
  Changes in laboratory parameters, vital signs, or ECGs: no apparent or consistent treatment‐related changes
  Deaths, serious TEAEs, discontinuations: No deaths, serious TEAEs, or discontinuations
[7]; single oral dose 160 mg with rifampin, healthy volunteers
  Tolerability: generally well tolerated
